Measured values published in ChEMBL document CHEMBL1138182, “Structure activity relationships of 5-, 6-, and 7-methyl-substituted azepan-3-one cathepsin K inhibitors” (J Med Chem, 2006).

Key:
[1] = Protein binding in plasma; type: ADME, cell-free; conditions: rat, read-out: PPB (converted)
Procedure, shortened: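 Rat plasma; binding determined by equilibrium dialysis or ultrafiltration.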

Cathepsin K [2] = target: T1, Cathepsin K (Homo sapiens, UniProt P43235); experiment: Inhibition of human cathepsin K; conditions: read-out: Ki app
T1 sequence (P43235 whole entry): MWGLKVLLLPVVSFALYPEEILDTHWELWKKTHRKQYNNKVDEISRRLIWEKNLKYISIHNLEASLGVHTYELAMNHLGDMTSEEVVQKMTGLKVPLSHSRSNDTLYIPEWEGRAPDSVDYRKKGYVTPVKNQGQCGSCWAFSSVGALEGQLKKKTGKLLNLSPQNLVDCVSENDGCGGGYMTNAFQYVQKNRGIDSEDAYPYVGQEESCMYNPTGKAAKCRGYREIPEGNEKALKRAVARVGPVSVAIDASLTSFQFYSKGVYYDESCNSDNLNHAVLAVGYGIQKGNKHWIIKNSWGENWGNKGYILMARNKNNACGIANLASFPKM

[3] = Oral bioavailability in Sprague-Dawley rat; type: ADME, organism-based; conditions: in vivo
Procedure, shortened: (§1)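 Male Sprague-Dawley rats, n = 3, iv/po crossover. Dosed iv as a 1-2 mg/kg 0.5-h infusion through an indwelling femoral vein catheter, then 2-4 mg/kg oral gavage 2 days later. Vehicle: aqueous, <2% DMSO, <20% hydroxypropyl-β-cyclodextrin. Tail-vein plasma sampled at timed intervals, measured by LC/MS/MS (LLOQ 1.0-10 ng/mL). Noncompartmental analysis.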

Cathepsin B = Cathepsin B (Homo sapiens, UniProt P07858); experiment: Inhibition of human cathepsin B; conditions: read-out: Ki app
Procedure, shortened: (§2)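 Recombinant human enzyme with fluorogenic substrate, typically Cbz-Phe-Arg-AMC, in 100 mM sodium acetate pH 5.5 with 20 mM cysteine and 5 mM EDTA, at ambient temperature. Enzyme added last to inhibitor plus substrate. AMC fluorescence read at ex 360/em 460. Progress curves at variable inhibitor concentrations were fitted for Ki,app, by competitive velocity equation or slow-binding exponential.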

[4] = Half life in iv dosed Sprague-Dawley rat; type: ADME, organism-based; conditions: in vivo; procedure, shortened: as §1
[5] = Permeability in artificial membrane; type: ADME, cell membranes; conditions: PAMPA; read-out: permeability
[6] = Volume of distribution in iv dosed Sprague-Dawley rat; type: ADME, organism-based; conditions: in vivo, read-out: Vdss; procedure, shortened: as §1
Osteoclast = experiment: Effect on collagen […] in osteoclast bone resorption assay; type: functional, cell-based; conditions: Homo sapiens
Procedure, shortened: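 Human osteoclastoma-derived osteoclasts on bovine cortical bone slices, incubated 48 h with a range of compound concentrations. Type-I collagen C-telopeptide release measured by ELISA.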

[7] = Permeability in MDCK cells at 10 uM; type: ADME, cell-based, Canis lupus familiaris; conditions: dog, read-out: permeability
Procedure, shortened: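 MDCK cells at passage 60-80, grown in MEM + 10% FBS at 37 °C, 5% CO2, seeded on Transwells and assayed 3 days after seeding. After ~1 h equilibration in HBSS with 25 mM glucose and 25 mM HEPES, 10 µM compound (1% DMSO final) was added apically. Basolateral concentration measured by LC/MS/MS over 3600 s, Papp calculated, duplicates, propranolol and mannitol controls.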

[8] = Clearance in iv dosed Sprague-Dawley rat; type: ADME, organism-based; conditions: in vivo; procedure, shortened: as §1
Cathepsin S = Cathepsin S (Homo sapiens, UniProt P25774); experiment: Inhibition of human cathepsin S; conditions: read-out: Ki app
Cathepsin K [9] = target: T2, Cathepsin K (Rattus norvegicus, UniProt O35186); experiment: Inhibition of rat cathepsin K; conditions: read-out: Ki app
T2 sequence (O35186 whole entry): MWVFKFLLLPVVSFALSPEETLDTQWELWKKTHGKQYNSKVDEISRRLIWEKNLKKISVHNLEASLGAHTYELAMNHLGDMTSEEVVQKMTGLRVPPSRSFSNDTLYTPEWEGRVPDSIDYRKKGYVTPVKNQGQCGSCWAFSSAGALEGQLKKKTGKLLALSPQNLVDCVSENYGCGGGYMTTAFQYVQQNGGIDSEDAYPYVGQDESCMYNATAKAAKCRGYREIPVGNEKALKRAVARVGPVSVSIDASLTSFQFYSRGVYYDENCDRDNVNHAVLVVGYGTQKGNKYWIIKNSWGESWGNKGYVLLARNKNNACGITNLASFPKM
Procedure, shortened: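 Recombinant enzyme; fluorogenic peptide substrate (typically Cbz-Phe-Arg-AMC) in 100 mM sodium acetate pH 5.5 with 20 mM cysteine and 5 mM EDTA, ambient temperature. Reaction started by adding enzyme to inhibitor plus substrate at variable inhibitor concentrations; AMC fluorescence (ex 360, em 460 nm) followed as progress curves. Ki,app obtained by fitting to the competitive velocity equation or the slow-binding progress-curve equation.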

Cathepsin L2 = target: T3, Cathepsin L2 (Homo sapiens, UniProt O60911); experiment: Inhibition of human cathepsin V; conditions: read-out: Ki app; procedure, shortened: as §2
T3 sequence (O60911 whole entry): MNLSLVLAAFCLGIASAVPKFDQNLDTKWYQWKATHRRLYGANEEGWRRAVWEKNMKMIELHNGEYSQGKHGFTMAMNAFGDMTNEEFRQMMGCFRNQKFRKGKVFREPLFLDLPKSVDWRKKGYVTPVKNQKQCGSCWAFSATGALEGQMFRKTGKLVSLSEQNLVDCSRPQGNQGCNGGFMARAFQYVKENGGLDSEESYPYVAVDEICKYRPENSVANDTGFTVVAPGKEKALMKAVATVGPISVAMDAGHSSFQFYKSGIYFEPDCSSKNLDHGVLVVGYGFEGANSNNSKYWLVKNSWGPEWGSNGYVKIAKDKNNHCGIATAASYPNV

[10] = Half life in iv dosed cynomolgus monkey; type: ADME, organism-based, Macaca fascicularis; conditions: in vivo
Procedure, shortened: (§3)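 Cynomolgus monkeys (male, n = 3) in an iv × po crossover. Dosed by 1-h iv infusion of 1-2 mg/kg via temporary saphenous vein catheter, then 2-4 mg/kg oral gavage 7 days later. Vehicle: aqueous <2% DMSO, <20% hydroxypropyl-β-cyclodextrin. Femoral-vein plasma measured by LC/MS/MS, LLOQ 1.0-10 ng/mL. Parameters by noncompartmental methods.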

[11] = Volume of distribution in iv dosed cynomolgus monkey; type: ADME, organism-based, Macaca fascicularis; conditions: in vivo, read-out: Vdss; procedure, shortened: as §3
[12] = Oral bioavailability in cynomolgus monkey; type: ADME, organism-based, Macaca fascicularis; conditions: in vivo; procedure, shortened: as §3
[13] = Clearance in iv dosed cynomolgus monkey; type: ADME, organism-based, Macaca fascicularis; conditions: in vivo; procedure, shortened: as §3

Chain of Cathepsin S (P25774 whole entry): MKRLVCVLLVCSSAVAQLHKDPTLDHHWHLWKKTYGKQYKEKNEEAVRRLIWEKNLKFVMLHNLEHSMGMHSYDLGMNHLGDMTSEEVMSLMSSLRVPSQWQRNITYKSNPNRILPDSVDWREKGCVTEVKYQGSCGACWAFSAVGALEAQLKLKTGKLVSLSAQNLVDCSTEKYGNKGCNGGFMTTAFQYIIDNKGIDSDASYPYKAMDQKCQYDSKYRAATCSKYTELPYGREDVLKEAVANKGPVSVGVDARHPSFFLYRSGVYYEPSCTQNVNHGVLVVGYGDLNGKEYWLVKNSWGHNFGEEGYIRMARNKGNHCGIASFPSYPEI

| fraction unbound [1] | Ki (Cathepsin K [2]) [nM] | Ki (Cathepsin B) [nM] | Papp [5] [×10⁻⁶ cm/s] | IC50 (Osteoclast) [nM] | Papp at 10 µM [7] [×10⁻⁶ cm/s] | SMILES | Ki (Cathepsin S) [nM] | Ki (Cathepsin K [9]) [nM] | further results |
| --- | --- | --- | --- | --- | --- | --- | --- | --- | --- |
| 0.053 | 0.0099 | 32 | 68 | 20 | 55 | CC(C)C[C@H](NC(=O)c1cc2ccccc2o1)C(=O)N[C@@H]1C(=O)CN(S(=O)(=O)c2ccccn2)CC[C@@H]1C |  |  | bioavailability [3]: < 5.4%; half-life [4]: 58.5 min; Vd [6]: 4.7 L/kg; clearance [8]: 80.5 mL/min/kg |
|  | 42 | > 1000 |  |  |  | CC(C)C[C@H](NC(=O)c1cc2ccccc2o1)C(=O)N[C@H]1C(=O)CN(S(=O)(=O)c2ccccn2)CC[C@H]1C |  |  |  |
|  | 1.5 | > 1000 |  |  |  | CC(C)C[C@H](NC(=O)c1cc2ccccc2o1)C(=O)N[C@@H]1C(=O)CN(S(=O)(=O)c2ccccn2)CC[C@H]1C |  |  |  |
|  | 19 | > 1000 |  |  |  | CC(C)C[C@H](NC(=O)c1cc2ccccc2o1)C(=O)N[C@H]1C(=O)CN(S(=O)(=O)c2ccccn2)CC[C@@H]1C |  |  |  |
| 0.044 | 0.14 |  | 56 | 35 | 49 | CC(C)C[C@H](NC(=O)c1cc2ccccc2o1)C(=O)N[C@H]1C[C@H](C)CN(S(=O)(=O)c2ccccn2)CC1=O | 5.8 | 73 | bioavailability [3]: 26.2%; half-life [4]: 51.6 min; Vd [6]: 1.46 L/kg; clearance [8]: 34.4 mL/min/kg |
| 0.03 |  |  | 53 | 63 | 57 | CC(C)C[C@H](NC(=O)c1cc2ccccc2o1)C(=O)N[C@H]1CCCN(S(=O)(=O)c2ccccn2)CC1=O |  |  | Ki (Cathepsin L2): 1.8 nM; half-life [10]: 36.5 min; Vd [11]: 0.72 L/kg; bioavailability [12]: 7.3%; clearance [13]: 13.9 mL/min/kg |
|  | 29 |  |  |  |  | CC(C)C[C@H](NC(=O)c1cc2ccccc2o1)C(=O)N[C@H]1C[C@@H](C)CN(S(=O)(=O)c2ccccn2)CC1=O | 350 | > 1000 |  |
|  | 4.5 |  |  |  |  | CC(C)C[C@H](NC(=O)c1cc2ccccc2o1)C(=O)N[C@@H]1C[C@H](C)CN(S(=O)(=O)c2ccccn2)CC1=O | 8.3 | 660 |  |

The remaining lines, values behind:

| SMILES | fraction unbound [1] | Ki (Cathepsin K [2]) [nM] | Ki (Cathepsin B) [nM] | Papp [5] [×10⁻⁶ cm/s] | IC50 (Osteoclast) [nM] | Papp at 10 µM [7] [×10⁻⁶ cm/s] | Ki (Cathepsin S) [nM] | Ki (Cathepsin K [9]) [nM] | further results |
| --- | --- | --- | --- | --- | --- | --- | --- | --- | --- |
| CC(C)C[C@H](NC(=O)c1cc2ccccc2o1)C(=O)N[C@@H]1CC[C@H](C)N(S(=O)(=O)c2ccccn2)CC1=O |  |  |  |  |  |  | 110 | 790 |  |
| CC(C)C[C@H](NC(=O)c1cc2ccccc2o1)C(=O)N[C@@H]1CC[C@@H](C)N(S(=O)(=O)c2ccccn2)CC1=O |  |  |  |  |  |  | 92 | 430 |  |
| CC(C)C[C@H](NC(=O)c1cc2ccccc2o1)C(=O)N[C@@H]1C[C@@H](C)CN(S(=O)(=O)c2ccccn2)CC1=O |  | 30 |  |  |  |  | 300 | > 1000 |  |
| CC(C)C[C@H](NC(=O)c1cc2ccccc2o1)C(=O)N[C@H]1CC[C@H](C)N(S(=O)(=O)c2ccccn2)CC1=O |  |  |  |  |  |  | 42 | 680 |  |
| CC(C)C[C@H](NC(=O)c1cc2ccccc2o1)C(=O)N[C@H]1CC[C@@H](C)N(S(=O)(=O)c2ccccn2)CC1=O [RELACATIB] | 0.032 |  | 13 | 47 | 22 | 47 | 1.6 | 8 | bioavailability [3]: 89.4%; half-life [4]: 109 min; Ki (Cathepsin L2): 0.063 nM; half-life [10]: 168 min; Vd [11]: 0.95 L/kg; Vd [6]: 1.79 L/kg; bioavailability [12]: 27.6%; clearance [8]: 19.5 mL/min/kg; clearance [13]: 11.7 mL/min/kg |
